According to ChEMBL document CHEMBL1154874, “6-Substituted 2-(N-trifluoroacetylamino)imidazopyridines induce cell cycle arrest and apoptosis in SK-LU-1 human cancer cell line” (Eur J Med Chem, 2010):

Experiments:
PC-3 [1] = assay: Cytotoxicity against human PC3 cells assessed as cell growth inhibition at 50 uM after 48 hrs by SRB assay; format: functional; settings: PC-3, 48 h, read-out: GI
How it was run: (§1)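 Cells in RPMI-1640/10% FBS/2 mM L-glutamine at 37 °C, 5% CO₂, seeded at 5000 cells/well and treated 24 h later for 48 h. Growth read by SRB (TCA fixation, 0.4% SRB, Tris solubilization, OD 515 nm).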

K562 [2] = assay: Cytotoxicity against human K562 cells assessed as cell growth inhibition at 50 uM after 48 hrs by SRB assay; format: functional; settings: K562, 48 h, read-out: GI; how it was run: as §1
PC-3 [3] = assay: Cytotoxicity against human PC3 cells after 48 hrs by SRB assay; format: functional, cell-based; settings: PC-3, 48 h
How it was run: (§2)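 Compounds dissolved in DMSO. Cells grown in RPMI-1640 with 10% FBS and 2 mM L-glutamine at 37 °C under 5% CO₂. Seeded from 70% confluent flasks at 5000 cells/well, treated 24 h after seeding for 48 h. Fixed in situ with cold 50% TCA for 1 h at 4 °C, stained with 0.4% SRB, dye solubilized in 10 mM unbuffered Tris base, OD read at 515 nm.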

HCT-15 [4] = assay: Cytotoxicity against human HCT15 cells assessed as cell growth inhibition at 50 uM after 48 hrs by SRB assay; format: functional; settings: HCT-15, 48 h, read-out: GI; how it was run: as §1
HCT-15 [5] = assay: Cytotoxicity against human HCT15 cells after 48 hrs by SRB assay; format: functional, cell-based; settings: HCT-15, 48 h; how it was run: as §2
K562 [6] = assay: Cytotoxicity against human K562 cells after 48 hrs by SRB assay; format: functional, cell-based; settings: K562, 48 h; how it was run: as §2
U-251 [7] = assay: Cytotoxicity against human U251 cells assessed as cell growth inhibition at 50 uM after 48 hrs by SRB assay; format: functional; settings: U-251, 48 h, read-out: GI; how it was run: as §1
SK-LU-1 [8] = assay: Cytotoxicity against human SK-LU-1 cells assessed as cell growth inhibition at 50 uM after 48 hrs by SRB assay; format: functional; settings: SK-LU-1, 48 h, read-out: GI; how it was run: as §1
SK-LU-1 [9] = assay: Cytotoxicity against human SK-LU-1 cells after 48 hrs by SRB assay; format: functional, cell-based; settings: SK-LU-1, 48 h; how it was run: as §2
MCF7 [10] = assay: Cytotoxicity against human MCF7 cells assessed as cell growth inhibition at 50 uM after 48 hrs by SRB assay; format: functional; settings: MCF7, 48 h, read-out: GI; how it was run: as §1
MCF7 [11] = assay: Cytotoxicity against human MCF7 cells after 48 hrs by SRB assay; format: functional, cell-based; settings: MCF7, 48 h; how it was run: as §2
U-251 [12] = assay: Cytotoxicity against human U251 cells after 48 hrs by SRB assay; format: functional, cell-based; settings: U-251, 48 h; how it was run: as §2
SK-LU-1 [13] = assay: Cell cycle arrest in human SK-LU-1 cells assessed as accumulation at G2/M phase at 2 times IC50 concentration after 24 hrs using propidium iodide staining by flow cytometry relative to control; format: functional
How it was run: (§3)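 Log-phase cells seeded in RPMI-1640 + 10% FBS at 1×10⁶ per 10 cm dish, attached 24 h at 37 °C, then exposed to compound (DMSO solvent control) for 24 h. Harvested with PBS-EDTA, washed, fixed in ice-cold 70% ethanol at −20 °C for 24–48 h, stained with propidium iodide and analysed by FACScan flow cytometry. Three independent experiments, mean ± SD; P < 0.05 versus DMSO.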

SK-LU-1 [14] = assay: Cell cycle arrest in human SK-LU-1 cells assessed as accumulation at S phase at 2 times IC50 concentration after 24 hrs using propidium iodide staining by flow cytometry relative to control; format: functional; how it was run: as §3
SK-LU-1 [15] = assay: Cell cycle arrest in human SK-LU-1 cells assessed as accumulation at G0/G1 phase at 2 times IC50 concentration after 24 hrs using propidium iodide staining by flow cytometry relative to control; format: functional; how it was run: as §3
MCF7 [16] = assay: Cell cycle arrest in human MCF7 cells assessed as accumulation at S phase at 2 times IC50 concentration after 24 hrs using propidium iodide staining by flow cytometry relative to control; format: functional; how it was run: as §3
SK-LU-1 [17] = assay: Induction of apoptosis in human SK-LU-1 cells assessed as appearance of phosphatidylserine residues at 2 times IC50 concentration after 48 hrs by flow cytometry; format: functional
How it was run: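 SK-LU-1 cells treated 48 h with compounds at 2×IC50 or with DMSO as control. Labelled with FITC-annexin V and propidium iodide in binding buffer and analysed on a FACScan flow cytometer. Annexin V-only cells were scored as early apoptotic and annexin V/PI double-stained cells as late apoptotic. Values are means of three independent experiments.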

MCF7 [18] = assay: Cell cycle arrest in human MCF7 cells assessed as accumulation at G0/G1 phase at 2 times IC50 concentration after 24 hrs using propidium iodide staining by flow cytometry relative to control; format: functional; how it was run: as §3
MCF7 [19] = assay: Cell cycle arrest in human MCF7 cells assessed as accumulation at G2/M phase at 2 times IC50 concentration after 24 hrs using propidium iodide staining by flow cytometry relative to control; format: functional; how it was run: as §3

**Q.** Which inhibition of growth at 50 µM (PC-3 [1]) does the source give for `O=C(c1ccc2nc(NC(=O)C(F)(F)F)cn2c1)c1ncc[nH]1` here?
**A.** 58.1%

**Q.** What about the inhibition of growth at 50 µM (K562 [2]) of the same compound?
**A.** 88.3%

**Q.** What about the IC50 (PC-3 [3]) of the same compound?
**A.** 52.3 µM

**Q.** What about the inhibition of growth at 50 µM (HCT-15 [4]) of the same compound?
**A.** 47.8%

**Q.** And the IC50 (HCT-15 [5])?
**A.** 56.8 µM

**Q.** What about the IC50 (K562 [6]) of the same compound?
**A.** 51.5 µM

**Q.** What about the inhibition of growth at 50 µM (U-251 [7]) of the same compound?
**A.** 80.2%

**Q.** What about the inhibition of growth at 50 µM (SK-LU-1 [8]) of the same compound?
**A.** 97.5%

**Q.** And the IC50 (SK-LU-1 [9])?
**A.** 25.1 µM

**Q.** And the inhibition of growth at 50 µM (MCF7 [10])?
**A.** 60.7%

**Q.** And the IC50 (MCF7 [11])?
**A.** 42.4 µM

**Q.** What about the IC50 (U-251 [12]) of the same compound?
**A.** 37.7 µM

**Q.** For `Cc1ccc(C(=O)c2ccc3nc(NC(=O)C(F)(F)F)cn3c2)cc1F`, which Activity (SK-LU-1 [13]) is on record?
**A.** 60.6%

**Q.** What about the inhibition of growth at 50 µM (PC-3 [1]) of the same compound?
**A.** 30.7%

**Q.** What about the inhibition of growth at 50 µM (K562 [2]) of the same compound?
**A.** 52.2%

**Q.** And the inhibition of growth at 50 µM (HCT-15 [4])?
**A.** 65.5%

**Q.** What about the Activity (SK-LU-1 [14]) of the same compound?
**A.** 16.2%

**Q.** And the Activity (SK-LU-1 [15])?
**A.** 22.6%

**Q.** What about the Activity (MCF7 [16]) of the same compound?
**A.** 14.5%

**Q.** What about the Activity (SK-LU-1 [17]) of the same compound?
**A.** 39.5%

**Q.** And the Activity (MCF7 [18])?
**A.** 63.5%

**Q.** And the inhibition of growth at 50 µM (U-251 [7])?
**A.** 37.9%

**Q.** And the inhibition of growth at 50 µM (SK-LU-1 [8])?
**A.** 81.5%

**Q.** And the inhibition of growth at 50 µM (MCF7 [10])?
**A.** 57.3%

**Q.** What about the Activity (MCF7 [19]) of the same compound?
**A.** 18.1%

**Q.** Which results are given for `O=C(c1ccc2nc(NC(=O)C(F)(F)F)cn2c1)c1ccc(C(F)(F)F)cc1F`?
**A.** inhibition of growth at 50 µM (PC-3 [1]): 92.6%; inhibition of growth at 50 µM (K562 [2]): 90.2%; IC50 (PC-3 [3]): 28 µM; inhibition of growth at 50 µM (HCT-15 [4]): 100%; IC50 (HCT-15 [5]): 25 µM; IC50 (K562 [6]): 56.6 µM; inhibition of growth at 50 µM (U-251 [7]): 80.1%; inhibition of growth at 50 µM (SK-LU-1 [8]): 100%; IC50 (SK-LU-1 [9]): 35.1 µM; inhibition of growth at 50 µM (MCF7 [10]): 97.2%; IC50 (MCF7 [11]): 24.9 µM; IC50 (U-251 [12]): 52.3 µM

**Q.** For `O=C(c1ccc2nc(NC(=O)C(F)(F)F)cn2c1)c1cc(C(F)(F)F)ccc1F`, which inhibition of growth at 50 µM (PC-3 [1]) is on record?
**A.** 61.5%

**Q.** What about the inhibition of growth at 50 µM (K562 [2]) of the same compound?
**A.** 88%

**Q.** What about the inhibition of growth at 50 µM (HCT-15 [4]) of the same compound?
**A.** 91.7%

**Q.** What about the inhibition of growth at 50 µM (U-251 [7]) of the same compound?
**A.** 59.3%

**Q.** And the inhibition of growth at 50 µM (SK-LU-1 [8])?
**A.** 70.5%

**Q.** What about the inhibition of growth at 50 µM (MCF7 [10]) of the same compound?
**A.** 65.1%

**Q.** Which results are given for `O=C(Nc1cn2cc(I)ccc2n1)C(F)(F)F`?
**A.** inhibition of growth at 50 µM (PC-3 [1]): 50.9%; inhibition of growth at 50 µM (K562 [2]): 33.1%; inhibition of growth at 50 µM (HCT-15 [4]): 56.3%; inhibition of growth at 50 µM (U-251 [7]): 20.8%; inhibition of growth at 50 µM (SK-LU-1 [8]): 25.6%; inhibition of growth at 50 µM (MCF7 [10]): 36.7%
